Assay results reported in ChEMBL document CHEMBL1149114, “Countering cooperative effects in protease inhibitors using constrained beta-strand-mimicking templates in focused combinatorial libraries” (J Med Chem, 2004).

These compounds were tested against T1, Human immunodeficiency virus type 1 protease (Human immunodeficiency virus 1, UniProt Q72874) (assay: (§1) Tested for inhibition of synthetic HIV-1 protease by using fluorometric assay).
In short: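 Synthetic HIV-1 PR (SF2 isolate; C67B, C95B, Q7K, L33I mutations, B = L-α-aminobutyric acid) solubilized in 6 M Gu·HCl, refolded 60 min in phosphate pH 7.0/glycerol/BSA buffer. Continuous fluorimetric assay with 50 μM Abz-Thr-Ile-Nle-Phe(p-NO2)-Gln-Arg-NH2 in MES pH 6.5, 100 mM NaCl, 10% glycerol, I = 0.1 M, 37 °C, varying inhibitor. Ki from Dixon or Henderson plots; Km from Hanes plot.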
With `CC[C@H](C)[C@H](NC(=O)[C@@H](NC(=O)[C@@H]1CCCN1)C(C)C)C(=O)NCC(O)C1Cc2ccc(cc2)OCCCC(=O)NC(CC(N)=O)C(=O)N1` (stereo not given in full) the Ki was 12 nM. In the case of `CC(C)CCN(C[C@@H](O)[C@@H]1Cc2ccc(cc2)OCCCCC(=O)N[C@@H](C(C)C)C(=O)N1)S(=O)(=O)c1ccccc1`, the Ki is reported as 0.4 nM. `CC(C)CCN(C[C@@H](O)[C@@H]1Cc2ccc(cc2)OCCCCCC(=O)N[C@@H](C(C)C)C(=O)N1)S(=O)(=O)c1ccccc1` was tested, and the Ki was 1.6 nM. For `CC[C@@H](C)[C@@H]1NC(=O)[C@@H](NC[C@@H](O)[C@H](Cc2ccccc2)NC(=O)OC(C)(C)C)Cc2ccc(cc2)OCCCNC1=O`, the Ki was 4 nM. Compound `CC[C@@H](C)[C@@H]1NC(=O)[C@@H](NC[C@H](Cc2ccccc2)NC(=O)OC(C)(C)C)Cc2ccc(cc2)OCCCNC1=O` has a Ki of 44 nM. `CC[C@@H](C)[C@@H]1NC(=O)[C@@H](NC[C@@H](O)[C@H](Cc2ccccc2)NC(=O)[C@@H](NC(=O)[C@H](CC(C)C)NC(C)=O)C(C)C)Cc2ccc(cc2)OCCCNC1=O` gave a Ki of 0.6 nM. With `CC[C@@H](C)[C@@H]1NC(=O)[C@@H](NC[C@@H](O)[C@H](Cc2ccccc2)NC(=O)c2cccc(C)c2)Cc2ccc(cc2)OCCCNC1=O` the Ki was 15 nM. Work on `CC(C)CCN(C[C@@H](O)[C@@H]1Cc2ccc(cc2)OCCCC(=O)N[C@@H](C(N)=O)C(=O)N1)S(=O)(=O)c1ccccc1` yielded a Ki of 1 nM. Work on `CC[C@@H](C)[C@@H]1NC(=O)[C@@H](NC[C@@H](O)[C@@H]2Cc3ccc(cc3)OCCCCC(=O)N[C@@H](C(C)C)C(=O)N2)Cc2ccc(cc2)OCCCNC1=O` yielded a Ki of 5 nM. `CC[C@@H](C)[C@@H]1NC(=O)[C@@H](NC[C@@H](O)[C@H](Cc2ccccc2)NC(=O)OC2CCOC2)Cc2ccc(cc2)OCCCNC1=O` (stereo not given in full) gave a Ki of 4 nM. `CC[C@@H](C)[C@@H]1NC(=O)[C@@H](NC[C@@H](O)[C@H](Cc2ccccc2)NC(=O)[C@H](C(C)C)N2CCCC2=O)Cc2ccc(cc2)OCCCNC1=O` was tested, and the Ki was 1 nM. Compound `CC(C)(C)N(CC(O)C1Cc2ccc(cc2)OCCCC(=O)NC(CC(N)=O)C(=O)N1)C(=O)C1CCCCN1` (stereo not given) has a Ki of 12 nM.

The compounds below were run against T1, Human immunodeficiency virus type 1 protease (assay: as §1).
`CC(=O)Nc1ccc(S(=O)(=O)N(CCC(C)C)C[C@@H](O)[C@@H]2Cc3ccc(cc3)OCCCCCC(=O)N[C@@H](C(C)C)C(=O)N2)cc1` was tested, and the Ki was 10 nM. `CC(C)CCN(C[C@@H](O)[C@@H]1Cc2ccc(cc2)OCCCCCC(=O)N[C@@H](C(C)C)C(=O)N1)S(=O)(=O)c1ccc2ccccc2c1` gave a Ki of 1 nM. Work on `CC(C)CCN(C[C@@H](O)[C@@H]1Cc2ccc(cc2)OCCCCCC(=O)N[C@@H](C(C)C)C(=O)N1)S(=O)(=O)c1cccc([N+](=O)[O-])c1` yielded a Ki of 145 nM. In the case of `CC(C)[C@@H]1NC(=O)CCCCCOc2ccc(cc2)C[C@@H]([C@H](O)CN(CCc2ccccc2)S(=O)(=O)c2ccc(N)cc2)NC1=O`, the Ki is reported as 8 nM. `CC(C)[C@@H]1NC(=O)CCCCCOc2ccc(cc2)C[C@@H]([C@H](O)CN(CCCCCC(=O)O)S(=O)(=O)c2ccc(N)cc2)NC1=O` showed a Ki of 60 nM. `CCC(C)N(C[C@@H](O)[C@@H]1Cc2ccc(cc2)OCCCCCC(=O)N[C@@H](C(C)C)C(=O)N1)S(=O)(=O)c1ccc(N)cc1` (stereo not given in full) showed a Ki of 2 nM. Compound `CC(C)CCN(C[C@@H](O)[C@@H]1Cc2ccc(cc2)OCCCCCC(=O)N[C@@H](C(C)C)C(=O)N1)S(=O)(=O)c1c(C(C)C)cc(C(C)C)cc1C(C)C` has a Ki of 4700 nM. In the case of `CC(C)CCN(C[C@@H](O)[C@@H]1Cc2ccc(cc2)OCCCCCC(=O)N[C@@H](C(C)C)C(=O)N1)NC(=O)NCc1ccccc1`, the Ki is reported as 314 nM. In the case of `CC(C)[C@@H]1NC(=O)CCCCCOc2ccc(cc2)C[C@@H]([C@H](O)CN(C2CCCC2)S(=O)(=O)c2ccc(N)cc2)NC1=O`, the Ki is reported as 3 nM. In the case of `COc1ccc(CCN(C[C@@H](O)[C@@H]2Cc3ccc(cc3)OCCCCCC(=O)N[C@@H](C(C)C)C(=O)N2)S(=O)(=O)c2ccc(N)cc2)cc1`, the Ki is reported as 3 nM. For `CC(C)CCN(C[C@@H](O)[C@@H]1Cc2ccc(cc2)OCCCCCC(=O)N[C@@H](C(C)C)C(=O)N1)NC(=O)NC1CCCCC1`, the Ki was 207 nM. In the case of `CC(C)CCN(C[C@@H](O)[C@@H]1Cc2ccc(cc2)OCCCCCC(=O)N[C@@H](C(C)C)C(=O)N1)S(=O)(=O)c1cccc2cccnc12`, the Ki is reported as 295 nM. `CCCCCCN(C[C@@H](O)[C@@H]1Cc2ccc(cc2)OCCCCCC(=O)N[C@@H](C(C)C)C(=O)N1)S(=O)(=O)c1ccc(N)cc1` gave a Ki of 14 nM.
